In ChEMBL document CHEMBL1125155, “Preparation and anticonvulsant activity of a series of functionalized alpha-aromatic and alpha-heteroaromatic amino acids” (J Med Chem, 1990):

How the values were obtained:
Mus musculus [1] = assay: Concentration required to inhibit seizures was determined in MES test after (ip) administration in mice; format: functional
Outline: (§1)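 Male CF-1 mice; compounds dissolved in 30% polyethylene glycol 400, given ip. Screening at 30, 100, 300 mg/kg, four mice per dose, tested at 0.5, 1 and 4 h for protection against maximal electroshock seizures.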

[2] = Neurological toxicity was determined using horizontal screen test in mice after intraperitoneal administration; format: organism-based; settings: mouse, in vivo, ip
Outline: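 Male CF-1 mice, ip dosing in 30% PEG 400. Previously trained mice placed on a 13 × 13 cm no. 4 mesh wire screen on a vertical rod. Rod rotated 180°; failure to return to top within 1 min counted as impairment.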

[3] = Protective index (TD50/ED50) was determined; format: functional
Outline: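 Ratio of horizontal-screen TD50 to MES ED50, both ip in male CF-1 mice given in 30% PEG 400. Both values taken at time of peak anticonvulsant activity, each from a dose-response curve (10–12 or 12 mice per dose).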

Mus musculus [4] = assay: Concentration required to inhibit seizures was determined in MES test after (ip) administration in mice; Range is >25 to <100; format: functional; outline: as §1
Mus musculus [5] = assay: Concentration required to inhibit seizures was determined in MES test after (ip) administration in mice; Range is >100 to <300; format: functional
[6] = Neurological toxicity was determined using horizontal screen test in mice after intraperitoneal administration; Range is >100 to <300; format: organism-based; settings: mouse, in vivo, ip

Q: What does the source list for `CC(=O)N[C@@H](C(=O)NCc1ccccc1)c1ccccc1`?
A: ED50 (Mus musculus [1]): 26.4 mg/kg; TD50 [2]: > 80 mg/kg

Q: Which results are given for `CC(=O)NC(C(=O)NCc1ccccc1)c1c[nH]c2ccccc12` (configuration not stated)?
A: ED50 (Mus musculus [1]): > 300 mg/kg; TD50 [2]: < 300 mg/kg

Q: Which ED50 (Mus musculus [1]) does the source give for `CC(=O)NC(C(=O)NCc1ccccc1)c1ccc2ccccc2c1` (configuration not stated) here?
A: > 300 mg/kg

Q: What about the TD50 [2] of the same molecule?
A: > 300 mg/kg

Q: For `CC(=O)N[C@@H](C(=O)NCc1ccccc1)c1ccco1`, which Ratio [3] is on record?
A: 7.2

Q: And the ED50 (Mus musculus [1])?
A: 3.3 mg/kg

Q: And the TD50 [2]?
A: 23.8 mg/kg

Q: For `CC(=O)NC(C(=O)NCc1ccccc1)c1ccc[nH]1` (configuration not stated), which TD50 [2] is on record?
A: > 30 mg/kg

Q: What does the source list for `CC(=O)N[C@H](C(=O)NCc1ccccc1)c1ccco1`?
A: ED50 (Mus musculus [1]): > 25 mg/kg; TD50 [2]: > 200 mg/kg

Q: Which TD50 [2] does the source give for `CC(=O)NC(C(=O)NCc1cccc(F)c1)c1ccco1` (configuration not stated) here?
A: 136 mg/kg

Q: Which ED50 (Mus musculus [4]) does the source give for `CC(=O)NC(C(=O)NCc1c(F)cccc1F)c1ccco1` (configuration not stated) here?
A: > 25 mg/kg

Q: With `CCC1(c2ccccc2)C(=O)NC(=O)NC1=O` [PHENOBARBITAL] as the molecule, how does the ED50 (Mus musculus [1]) read?
A: 21.8 mg/kg

Q: Which TD50 [2] does the source give for `CC(=O)NC(C(=O)NCc1ccccc1)c1ccc(C)o1` (configuration not stated) here?
A: 75.4 mg/kg

Q: Which ED50 (Mus musculus [1]) does the source give for `CC(=O)NC(C(=O)NCc1ccccc1)c1cc(C)ccc1O` (configuration not stated) here?
A: > 300 mg/kg

Q: For `CC(=O)NC(C(=O)NCc1ccccc1)c1cccs1` (configuration not stated), which TD50 [2] is on record?
A: > 30 mg/kg

Q: With `CC(=O)NC(C(=O)NCc1ccccc1)c1cc2ccccc2s1` (configuration not stated) as the molecule, how does the ED50 (Mus musculus [5]) read?
A: > 100 mg/kg

Q: And the TD50 [6]?
A: > 100 mg/kg

Q: Which results are given for `CC(=O)N[C@H](C(=O)NCc1ccccc1)c1ccccc1`?
A: ED50 (Mus musculus [1]): > 300 mg/kg; TD50 [2]: > 100 mg/kg

Q: What does the source list for `CC(=O)NC(C(=O)NCc1ccccc1)c1ccco1` (configuration not stated)?
A: ED50 (Mus musculus [1]): 10.3 mg/kg; TD50 [2]: ~40 mg/kg

Q: Which ED50 (Mus musculus [1]) does the source give for `CC(=O)N[C@H](C)C(=O)NCc1ccccc1` here?
A: 54.8 mg/kg

Q: What about the TD50 [2] of the same molecule?
A: 214 mg/kg

Q: For `CC(=O)NC(C(=O)NCc1ccccc1)c1ccc(O)cc1` (configuration not stated), which ED50 (Mus musculus [1]) is on record?
A: > 300 mg/kg

Q: For `COc1ccc(C(NC(C)=O)C(=O)NCc2ccccc2)cc1` (configuration not stated), which ED50 (Mus musculus [1]) is on record?
A: > 300 mg/kg

Q: Which TD50 [2] does the source give for `CC(=O)NC(C(=O)NCc1ccc(F)cc1)c1ccco1` (configuration not stated) here?
A: 144 mg/kg

Q: For `CC(=O)N[C@@H](C)C(=O)NCc1ccccc1`, which ED50 (Mus musculus [1]) is on record?
A: 548 mg/kg

Q: What about the TD50 [2] of the same molecule?
A: 841 mg/kg

Q: For `CC(=O)NC(C(=O)NCc1ccccc1)c1ccsc1` (configuration not stated), which TD50 [2] is on record?
A: > 100 mg/kg

Q: Which ED50 (Mus musculus [1]) does the source give for `CC(=O)NC(C(=O)NCc1ccccc1)c1cccn1C` (configuration not stated) here?
A: ~300 mg/kg

Q: What does the source list for `CC(=O)NC(C(=O)NCc1ccccc1)c1ccccc1` (configuration not stated)?
A: ED50 (Mus musculus [1]): 32.1 mg/kg; TD50 [2]: > 40 mg/kg

Q: Which ED50 (Mus musculus [5]) does the source give for `CC(=O)NC(C(=O)NCc1ccccc1)c1cc2ccccc2o1` (configuration not stated) here?
A: > 100 mg/kg

Q: And the TD50 [6]?
A: > 100 mg/kg
